This is an account of results in PMC4330091 (Bioorganic & medicinal chemistry, 2014).

The test system of data set [1] is MCF-10A non-tumorigenic human breast epithelial cell line. Description: MTT anti-proliferative assay on MCF-10A. Format: cell-based. Particulars: read-out: IC50, MCF-10A. Background: Formazan colour is commonly taken as a measure of viable cells.
In data set [2] the test system is MCF-7 breast cancer cell line. Particulars: cited from earlier work; for pIC50: read-out: IC50, MCF-7, MTT assay, 72 h drug exposure.
Data set [3] concerns MCF-7. As to the kind of experiment: ROS production. Particulars: MCF-7, 72 h. Format: cell-based, human.
For data set [4] the following is noted: CH3CN, vs Ag/AgCl, cited from earlier work.
The subject of data set [5] is HT-29 colon cancer cell line. Particulars: read-out: IC50, HT-29; MTT assay, 72 h drug exposure; cited from earlier work.
In data set [6] the test system is MCF-7 cells. Description: Cytokinesis-block micronucleus assay. Particulars: for % Binucleated cells (Mitotic rate) / Micronucleus (MNi) (mean ± SD): 72 h treatment; for % Binucleated cells (Mitotic rate): MCF-7, mean (SD); for increase in micronucleus forming activity compared to control (untreated cells): MCF-7; for Micronucleus (MNi) (mean ± SD): micronucleated cells in 500 binucleated MCF-7 cells.

Data set [7] is described as follows: Cyclic voltammetry in CH3CN. Format: physicochemical. Particulars: 0.1 M [NBu4n]PF6, 100 mV/s, vs Ag/AgCl. The essentials: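 Test compound dissolved at 2 × 10⁻³ M in deoxygenated CH3CN with 0.1 M [NBuⁿ₄]PF₆ as supporting electrolyte; cyclic voltammograms recorded on these solutions.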
In data set [8] the test system is MCF-7 breast cancer cell line. As to the kind of experiment: MTT anti-proliferative assay on MCF-7. Type of data set: cell-based, human. Particulars: read-out: IC50, MCF-7.
Data set [9] deals with HT-29 colon cancer cell line. Description: MTT anti-proliferative assay on HT-29. Type of data set: cell-based, human. Particulars: read-out: IC50, HT-29.
Data set [10] has as its system MCF-7 cells.
Data set [11] has as its system MCF-7 cells. Particulars: ref 35 (Yared et al.); cited from earlier work.
For data set [12], the system named is MCF-10A non-tumorigenic human breast epithelial cell line. Particulars: cited from earlier work.
Where [13] appears, read: MTT assay, 72 h drug exposure, SD in parenthesis.
The mark [14] stands for this setting: ref 13. Dalton Trans. 40 (2011) 9557–9565.
Where [15] appears, read: ref 14. J. Organometal. Chem 749 (2014) 204–214.

Molecules are shown by their SMILES. pIC50: −log10 of the molar value. Like-named read-outs stand apart in the source and are kept apart here. Marks after values point to notes of the source that are not given here.

Usually pIC50 stands for the negative decadic logarithm of the IC50, by convention in mol/L. On to `C[C@]12CC[C@@H]3c4ccc(OC(=O)[c-]5cccc5)cc4CC[C@H]3[C@@H]1CC[C@@H]2O.[Fe+2].c1cc[cH-]c1` [Fc-CO2-estradiol, ferrocenoyl 17β-hydroxy-estra-1,3,5(10)-trien-3-olate], for which the negative logarithm of the IC50 (pIC50) in data set [1] (setting [13]) is 3.92. In data set [2], the pIC50 is 5.05. Besides, the “ROS production (in words)” value in [3] was “significant increase”. Moreover, in data set [4] (setting [14]), the E1/2 is recorded as 756 mV, the Epa is on record as 801 mV, the Epc is 711 mV and the ΔE is on record as 90 mV. Moreover, the pIC50 in data set [5] was 4.61. Moreover, in data set [6] (0.01 μM), the “% Binucleated cells (Mitotic rate)” value is on record as 33 (2) ^* % and the “increase in micronucleus forming activity compared to control (untreated cells)” value (from here on “increase … (untreated cells)”) came to 3 fold. In data set [6] (0.1 μM), the “% Binucleated cells (Mitotic rate)” value is 39 (9) ^* %, the “Micronucleus (MNi) (mean ± SD)” value was found to be 25 and the “increase … (untreated cells)” value is on record as 4 fold. In data set [6] (1 μM), the “% Binucleated cells (Mitotic rate)” value is 34 (9) ^* %, the “Micronucleus (MNi) (mean ± SD)” value came out at 29 and the “increase … (untreated cells)” value is 4 fold. Also, the “increase in micronucleus-forming activity” value in data set [6] (concentration near IC50, MCF-7) is reported as “up to 4 fold”.
As for `[Fe+2].c1cc[cH-]c1.c1cc[cH-]c1` [Fc/Fc^+, ferrocene], in [7], the E1/2 amounted to 454 mV, the Epa is reported as 494 mV, the Epc stood at 414 mV and the ΔE was 80 mV.
Turning to `COS(C)(=O)=O` [MMS, methyl methane sulphonate], in [6] (94.4 μM), the “% Binucleated cells (Mitotic rate)” value is on record as 28 (3) ^* % and the “Micronucleus (MNi) (mean ± SD)” value was 62 (6) ^***.
With `O=C(O)Cc1ccc[cH-]1.[Fe+2].c1cc[cH-]c1` [Ferroceneacetic acid], the figures for the pIC50 in [8] (setting [13]), in [1] (setting [13]) and in data set [9] (setting [13]) were 3.23, 4.07 and 3.60, respectively.
For `Oc1ccc(-n2cccc2)cc1` [4-(1H-pyrrol-1yl)phenol], the pIC50 was 3.60 in data set [8] (Homo sapiens, MCF7, 72 h); 3.26 in data set [1] (Homo sapiens, MCF-10A, 72 h); 3.68 in data set [9] (Homo sapiens, HT-29, 72 h).
For the compound `O=C(Oc1ccc(-n2cccc2)cc1)[c-]1cccc1.O=C(Oc1ccc(-n2cccc2)cc1)[c-]1cccc1.[Fe+2]` [Fc-(CO2-Ph-4-Py)2, 1,1′-4-(1H-pyrrol-1-yl)phenyl ferrocenedicarboxylate], in [10], the “Micronucleus (MNi) (mean ± SD)” value was 15 (1) ^**, the “increase … (untreated cells)” value is listed as “up to 5 fold” and the “increase in micronucleus-forming activity” value is on record as “up to 5 fold”. Also, the pIC50 in data set [8] (setting [13]) was 4.34. Further, the pIC50 in data set [1] (setting [13]) was 3.53. In addition, in [7], the E1/2 is on record as 910 mV, the Epa is recorded as 958 mV, the Epc is 862 mV and the ΔE is reported as 96 mV. The “ROS production (in words)” value in [3] is given as “significant increase”. In data set [9] (setting [13]), the pIC50 was 3.72. Also, the “% Binucleated cells (Mitotic rate)” value in data set [6] (0.1 μM) is 18 (7) ^* %. Moreover, in data set [6] (1 μM), the “% Binucleated cells (Mitotic rate)” value is listed as 33 (13) ^* %. Besides, the “% Binucleated cells (Mitotic rate)” value in data set [6] (10 μM) is listed as 25 (6) ^* %.
On to `C[C@]12CC[C@@H]3c4ccc(O)cc4CC[C@H]3[C@@H]1CC[C@@H]2O` [β-estradiol], for which, in [11], the “increase in the micronucleus-forming activity” value is recorded as 3 fold.
Regarding `O=C(Oc1ccc(Br)cc1)[c-]1cccc1.[Fe+2].c1cc[cH-]c1` [Fc-CO2-Ph-4-Br, 4-bromophenyl ferrocenecarboxylate], the pIC50 in data set [2] is 5.04. Moreover, in data set [4] (setting [15]), the E1/2 is on record as 532 mV, the Epa is 580 mV, the Epc is 484 mV and the ΔE was 96 mV. Besides, in [12] (read-out: IC50, MCF-10A, MTT assay, 72 h drug exposure), the pIC50 is 3.45. Moreover, the pIC50 in data set [5] was 4.62.
For `O=C(Oc1ccc(-n2cccc2)cc1)[c-]1cccc1.[Fe+2].c1cc[cH-]c1` [Fc-CO2-Ph-4-Py, 4-(1H-pyrrol-1-yl)phenyl ferrocenecarboxylate], the “anti-proliferative activity (in words)” value in [2] (hormone-dependent breast cancer cell line MCF-7) and in data set [12] (non-tumorigenic human breast epithelial cell line MCF-10A) was “high anti-proliferative activity” in each case.
As for `O=C(O)[c-]1cccc1.O=C(O)[c-]1cccc1.[Fe+2]` [1-1′ferrocenedicarboxilic acid], in data set [9] (setting [13]), the pIC50 is 3.39.
In the case of `F[B-](F)(F)F.[Fe+3].c1cc[cH-]c1.c1cc[cH-]c1` [Ferricenium tetrafluoroborate], the results for the pIC50 in data set [2] and in data set [5] were 3.82 and 3.74, respectively.
